Results on four molecules are retold here after ChEMBL document CHEMBL1153841, “The antifungal polyketide ambruticin targets the HOG pathway” (2007).

Assay [1] has as its system Saccharomyces cerevisiae. Nature of the assay: Antifungal activity against Saccharomyces cerevisiae ATCC 201388 carrying pYES2 in SD/-Ura medium after 48 hrs by CLSI susceptibility test. The conditions noted are these: ATCC 201388, 48 h. It counts as functional. The essentials: (§1)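 Broth MIC following CLSI M27, except that inoculum prep and test medium used SD/−Ura in place of RPMI. Read at 48 h. MIC-0 is the concentration giving 90% growth reduction versus the untreated control.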

The subject of assay [2] is Saccharomyces cerevisiae. Nature of the assay: Antifungal activity against Saccharomyces cerevisiae ATCC 201388 carrying pYES2-HIK1 in SG/-Ura medium after 48 hrs by CLSI susceptibility test. It counts as functional. The following applies: ATCC 201388, 48 h. Put shortly:
(§2)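 CLSI M27 broth MIC, modified so that SG/−Ura served as both inoculum-preparation and test medium in place of RPMI. Uracil is omitted to select for plasmid maintenance. Read after 48 h of incubation. MIC-0 is the concentration causing 90% reduction in growth relative to the untreated control.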

For assay [3], the system named is Saccharomyces cerevisiae. Nature of the assay: Antifungal activity against Saccharomyces cerevisiae ATCC 201388 carrying pYES2-HIK1 in SD/-Ura medium after 48 hrs by CLSI susceptibility test. It counts as functional. The conditions noted are these: ATCC 201388, 48 h. Put shortly:
as §1

Assay [4] has as its system Saccharomyces cerevisiae. Kind of assay: Antifungal activity against Saccharomyces cerevisiae ATCC 201388 carrying pYES2 in SG/-Ura medium after 48 hrs by CLSI susceptibility test. The class given is functional. The conditions noted are these: ATCC 201388, 48 h. Put shortly:
as §2

Assay [5] has as its system Saccharomyces cerevisiae. Kind of assay: Antifungal activity against Saccharomyces cerevisiae ATCC 201388 carrying pYES2-hik1-H736V in SD/-Ura medium after 48 hrs by CLSI susceptibility test. The class given is functional. The following applies: ATCC 201388, 48 h. The essentials:
as §1

The subject of assay [6] is Saccharomyces cerevisiae. Nature of the assay: Antifungal activity against Saccharomyces cerevisiae ATCC 201388 carrying pYES2-hik1-D1153E in SG/-Ura medium after 48 hrs by CLSI susceptibility test. The class given is functional. The following applies: ATCC 201388, 48 h. Put shortly: as §2
The subject of assay [7] is Saccharomyces cerevisiae. Nature of the assay: Antifungal activity against Saccharomyces cerevisiae ATCC 201388 carrying pYES2-hik1-H736V in SG/-Ura medium after 48 hrs by CLSI susceptibility test. The class given is functional. The conditions noted are these: ATCC 201388, 48 h. The essentials: as §2
In assay [8] the test system is Saccharomyces cerevisiae. Kind of assay: Antifungal activity against Saccharomyces cerevisiae ATCC 201388 carrying pYES2-hik1-D1153E in SD/-Ura medium after 48 hrs by CLSI susceptibility test. The following applies: ATCC 201388, 48 h. The class given is functional. The essentials:
as §1

The subject of assay [9] is Saccharomyces cerevisiae. Kind of assay: Elevation of Hog1 phosphorylation Saccharomyces cerevisiae ATCC 201388 carrying pYES2-HIK1 at 25 ppm after 4 hrs in SD/-Ura medium by Western blot analysis. It counts as functional, organism-based. The essentials:
(§3)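 Overnight cultures in SD/−Ura resuspended in fresh SD/−Ura and grown 4 h, then exposed 10 min to compound (25 ppm), 0.5 M NaCl, or left untreated. Soluble protein from cell extracts Western blotted with anti-p38 antibody against doubly phosphorylated T180/Y182 (phospho-Hog1) and anti-C-terminal Hog1 antibody (total Hog1). Detection by HRP-conjugated secondary antibody with ECL Plus.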
A general note: A western blot detects proteins with antibodies after separation by electrophoresis.

In assay [10] the test system is Saccharomyces cerevisiae. Nature of the assay: Elevation of Hog1 phosphorylation Saccharomyces cerevisiae ATCC 201388 carrying pYES2 at 25 ppm after 4 hrs in SD/-Ura medium by Western blot analysis. The class given is functional, organism-based. The essentials: as §3
Assay [11] concerns Saccharomyces cerevisiae. Kind of assay: Elevation of Hog1 phosphorylation Saccharomyces cerevisiae ATCC 201388 carrying deltahog1 gene at 25 ppm after 4 hrs in SD/-Ura medium by Western blot analysis. It counts as functional, organism-based. The essentials:
as §3

By MIC90 is commonly meant an inhibitory concentration at the 90% level, which refers to growth in some studies and to a panel of isolates in others. A high value points to weaker potency.

Each structure is given as a SMILES string. Values after ≈ are worked out from the molar mass of the structure shown. Active and inactive are the calls of the source. No cut-off for these calls is given here.

Turning to `N#Cc1c[nH]cc1-c1cccc2c1OC(F)(F)O2` [FLUDIOXONIL], the MIC90 with Saccharomyces cerevisiae [1] was more than 32 µg/mL; in the assay with Saccharomyces cerevisiae [2], 2 µg/mL (≈ 8.06 µM); in the assay on Saccharomyces cerevisiae [3], more than 32 µg/mL; against Saccharomyces cerevisiae [4] it was more than 32 µg/mL; with Saccharomyces cerevisiae [5], more than 32 µg/mL; with Saccharomyces cerevisiae [6], more than 32 µg/mL. Also, the MIC90 in the assay on Saccharomyces cerevisiae [7] and in the assay on Saccharomyces cerevisiae [8] was more than 32 µg/mL in each case.
As to `CC[C@H]1O[C@@H](/C(C)=C/[C@H](C)/C=C/[C@H]2[C@@H](C)[C@@H]2/C=C/[C@@H]2O[C@H](CC(=O)O)C[C@H](N(C)C)[C@H]2O)CC=C1C` [AMBRUTICIN VS3], the MIC90 with Saccharomyces cerevisiae [1] was more than 32 µg/mL; in the assay with Saccharomyces cerevisiae [2], 0.5 µg/mL (≈ 0.997 µM); against Saccharomyces cerevisiae [3], more than 32 µg/mL; in the assay with Saccharomyces cerevisiae [4] it was more than 32 µg/mL; against Saccharomyces cerevisiae [5], more than 32 µg/mL; with Saccharomyces cerevisiae [6], more than 32 µg/mL. For the same molecule, the MIC90 against Saccharomyces cerevisiae [7] and with Saccharomyces cerevisiae [8] was more than 32 µg/mL throughout.
On to `C=CC1(C)OC(=O)N(c2cc(Cl)cc(Cl)c2)C1=O` (configuration not stated) [VINCLOZOLIN], for which the MIC90 against Saccharomyces cerevisiae [1] was more than 32 µg/mL; against Saccharomyces cerevisiae [2], 16 µg/mL (≈ 55.9 µM); against Saccharomyces cerevisiae [3], more than 32 µg/mL; against Saccharomyces cerevisiae [4], more than 32 µg/mL; against Saccharomyces cerevisiae [5] it was more than 32 µg/mL; in the assay on Saccharomyces cerevisiae [6], more than 32 µg/mL. The MIC90 in the assay on Saccharomyces cerevisiae [7] and against Saccharomyces cerevisiae [8] was more than 32 µg/mL in each case.
For the molecule `CC[C@H]1O[C@@H](/C(C)=C/[C@H](C)/C=C/[C@H]2[C@@H](C)[C@@H]2/C=C/[C@@H]2O[C@H](CC(=O)O)C[C@H](O)[C@H]2O)CC=C1C`, the outcome with Saccharomyces cerevisiae [9] was Active. Besides, the outcome with Saccharomyces cerevisiae [10] and in the assay on Saccharomyces cerevisiae [11] was inactive.
